# SR-BI uptake up – activators of SR-BI mediated DiI-HDL uptake, primary screen, ldlA[mSR-BI] CHO cells, DiI fluorescence; 3 h; 100 = double the neutral-control signal; activation, % at 12.5 µM; 320,000 tested, 0.096% active;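 active = mean replicate activation of at least 60% and every replicate at or above 60%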;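 note: 0% = median plate neutral-control signal and 100% = twice that signal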
#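 Test system: SR-BI-overexpressing, LDLR-lacking CHO cells; Also added: labelled HDL, 10 µg/mL; Measured by: bottom-read cell fluorescence after medium removal, ex 550/em 595 nm; Timing: 3 h uptake period with compound, 37 °C; Buffer or medium: F12, 0.5% BSA, 25 mM HEPES; Doses: single compound concentration, delivered by pin transfer.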
# HGIII-sPLA2 inh – human group III sPLA2 inhibitors, primary screen, biochemical, QFRET, BODIPY PC-A2 liposome substrate. inhibition, % at 12.2 µM. QFRET BODIPY PC-A2 liposome hydrolysis, fluorescence. AID 743126, 2013. 370,000 tested, 0.56% active;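 active = inhibition above mean plus 3 SD of compounds lying within the high and low control bounds, cut at about 19% in these data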;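 note: 0% = median of test compound wells and 100% = no enzyme DMSO wells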
# NSD2 HMT inh – NSD2 histone methyltransferase inhibitors, primary screen, biochemical, AlphaScreen, single concentration, set 2. Histone-lysine N-methyltransferase NSD2 (Homo sapiens), O96028. NSD2 peptide methylation, 120 min. inhibition, % at 12.5 µM. 310,000 tested, 0.54% active; in the data active = inhibition above about 50%
# Xi reactivation – activators of inactive X chromosome reactivation, primary screen, imaging, XiGFP fibroblasts, GFP high-content imaging, set 2. XiGFP mouse fibroblasts, % GFP-positive cells imaging, 3 d; cells co-treated with 5-aza-dC sensitizer; scaled so ellipticine positive control = 100%. activation, % at 7.58 µM. 360,000 tested, 0.055% active;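 active = mean normalized replicate activation at least 10% and every replicate at or above 10%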;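 note: 0% = median of on-plate neutral control wells and 100% = ellipticine 6 µM median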
#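 Assay system: SV40-immortalized XiGFP fibroblast cells, line 68-5-11; buffer or medium: DMEM plus 5-aza-dC sensitizer; compound: one concentration, pinned; timing: compounds 3 days, fix/stain 15 min at room temperature; benchmarks: positive control ellipticine, 6 µM final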
# SR-BI HDL uptake – inhibitors of SR-BI mediated HDL lipid uptake, primary screen, ldlA[mSR-BI] cells, fluorescence, single point; 320,000 tested, 0.96% active; AID 488896, 2010; Scavenger receptor class B member 1 (Mus musculus), Q61009; ldlA[mSR-BI] CHO cells, DiI-HDL uptake fluorescence, 3 h; inhibition, % at 12.5 µM;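 active = mean replicate inhibition of at least 70% and a set share of replicates each scoring 70 or more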;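 note: 0% = median of neutral control wells and 100% = median of positive control wells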
# Target sequence (Q61009 whole entry, looked up): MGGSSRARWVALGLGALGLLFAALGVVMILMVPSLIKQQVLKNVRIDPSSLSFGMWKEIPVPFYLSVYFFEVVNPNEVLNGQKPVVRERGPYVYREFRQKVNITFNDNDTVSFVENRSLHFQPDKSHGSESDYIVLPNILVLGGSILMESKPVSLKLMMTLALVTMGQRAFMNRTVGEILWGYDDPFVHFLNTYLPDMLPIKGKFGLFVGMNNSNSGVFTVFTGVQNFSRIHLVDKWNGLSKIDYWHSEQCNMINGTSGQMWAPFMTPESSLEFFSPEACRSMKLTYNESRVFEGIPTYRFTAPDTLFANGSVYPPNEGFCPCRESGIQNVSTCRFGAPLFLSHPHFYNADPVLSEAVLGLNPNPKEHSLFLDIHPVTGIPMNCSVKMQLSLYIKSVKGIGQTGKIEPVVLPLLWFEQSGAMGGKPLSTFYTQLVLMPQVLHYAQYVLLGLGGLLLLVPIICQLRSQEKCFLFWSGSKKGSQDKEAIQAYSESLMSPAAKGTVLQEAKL
# ARNT TACC3 PPI – disruptors of ARNT/TACC3 protein interaction, primary screen, biochemical, AlphaScreen, single concentration; Transforming acidic coiled-coil-containing protein 3 (Homo sapiens), Q9Y6A5; AlphaScreen His-ARNT PAS-B/GST-TACC3 binding, luminescence; TACC3 fragment carries E629A point mutation; inhibition, % at 9.99 µM; 390,000 tested, 0.66% active;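 active = mean inhibition of replicates at least 50% and at least half of replicates each reaching 50%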;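 note: 0% = complete ARNT plus TACC3 wells and 100% = ARNT alone without TACC3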
# Active calls of the source: *; x = not tested or not shown. An excerpt weighted towards active compounds, which were near 2% of everything screened.
SMILES,SR-BI uptake up,HGIII-sPLA2 inh,NSD2 HMT inh,Xi reactivation,SR-BI HDL uptake,ARNT TACC3 PPI
COc1cc(OC)c(NC(=S)Nc2cccc(C(C)=O)c2)cc1Cl,-87,0,0,x,87*,3
CN(Cc1ccccc1)c1oc(-c2ccco2)nc1C#N,-49,-3,x,x,49,35
O=[N+]([O-])c1ccc(O)c(-c2nc(-c3ccccc3)c(-c3cccs3)[nH]2)c1,-84,0,6,x,84*,1
CN(C)C(=O)c1ccc(-c2ccc3c(c2)[C@H]2[C@H](CCN2S(=O)(=O)c2cn(C)cn2)[C@H](CO)N3)cc1,x,x,x,0,x,-1
Cc1ccc(S(=O)(=O)CNC(=S)c2cccc(C)c2)cc1,2,10,2,x,-2,-8
CC(C)CC#Cc1cnc2c(c1)C(=O)N([C@@H](C)CO)C[C@H](C)[C@H](CN(C)C(=O)Cc1ccncc1)O2,x,x,x,0,x,0
COc1cc(C(=O)O)nc2ccccc12,13,1,x,x,-13,58*
CC1Oc2ccccc2N(CC(=O)N(Cc2ccccc2)Cc2ccccn2)C1=O (centres undefined),5,3,20,x,-5,-2
Cc1ccc(C)c(OC(=O)c2cccnc2Cl)c1C,317*,-3,-6,0,-317,-3
CC1=NN(C(N)=S)C(=O)C1N=Nc1ccccc1C (centres undefined),5,-9,4,x,-5,-2
CCOc1ccc(C(=O)NC2CC(C)(C)NC(C)(C)C2)cc1,-18,0,-2,0,18,-1
CC(C)N(C(=O)Nc1ccc2nsnc2c1)C(C)C,x,6,104*,0,x,x
O=C(COC(=O)CCS(=O)(=O)c1ccc(Cl)cc1)NC1CCCCC1,11,3,1,x,-11,5
NC(=O)CN1C(=O)NC(c2ccccc2)(c2ccccc2)C1=O,x,0,-2,0,x,-39
CC(=O)Oc1ccc(-c2ccc(C(=O)Nc3cccc(S(=O)(=O)N4CCOCC4)c3)cc2)cc1,-81,-23,-6,0,81*,6
O=C(Nc1cccc(NC(=O)c2cccs2)c1)c1ccc(Br)o1,-31,1,0,0,31,-5
Cc1cccc(Oc2nc(-c3ccncc3)nc3ccccc23)c1,-11,-7,0,0,11,-5
O=C(NCCCn1ccnc1)Nc1ccc(Cl)c(Cl)c1,3,-34,-4,x,-3,65*
COc1ccc(C)cc1Nc1n[n+](-c2ccccc2)c(-c2cc([N+](=O)[O-])cc(OC)c2O)s1,-95,x,x,x,95*,0
O=c1cc(CN2CCN(c3ccc(F)cc3)CC2)c2cc3c(cc2o1)CCCC3,-71,5,-3,x,71*,-2
CCN(CC)c1ccc(NC(=O)Cn2cc3c(n2)CCC(C)C3)c(C)c1 (centres undefined),13,9,x,0,-13,49*
COc1ccc(Cl)cc1C(=O)Nc1ccc(NC(=O)c2ccco2)cc1,-82,-12,-2,x,82*,12
CC(C)(C)NC(=O)C(=O)NNC(=O)C12CC3CC(CC(C3)C1)C2,111*,7,-2,x,-111,-6
COc1ccc(OC)c(NC(=O)c2cc(S(=O)(=O)NCc3ccco3)ccc2F)c1,-83,-27,x,x,83*,1
CCCC#Cc1ccc2c(c1)O[C@H](CN(C)C(C)=O)[C@H](C)CN([C@H](C)CO)S2(=O)=O,x,x,x,0,x,2

# Compound activity from PubChem BioAssay.
